The values that follow come from ChEMBL document CHEMBL4251733, “Manumycin A Is a Potent Inhibitor of Mammalian Thioredoxin Reductase-1 (TrxR-1)” (ACS Med Chem Lett, 2018).

A short description of series [1]: Drug metabolism assessed as selenocysteine reactivity at 20 uM incubated for 1 hr measured every 5 mins for 1 hr by sel-green probe based fluorescence assay. Format: physicochemical. An outline of the steps: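 Reduced L-selenocysteine (20 μM) reacted with Sel-green probe (20 μM) with test compound at 20 μM; DMSO-only control.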
Series [2] deals with T1, Thioredoxin reductase 1, cytoplasmic (Rattus norvegicus) (UniProt O89049).
T1 sequence (whole entry): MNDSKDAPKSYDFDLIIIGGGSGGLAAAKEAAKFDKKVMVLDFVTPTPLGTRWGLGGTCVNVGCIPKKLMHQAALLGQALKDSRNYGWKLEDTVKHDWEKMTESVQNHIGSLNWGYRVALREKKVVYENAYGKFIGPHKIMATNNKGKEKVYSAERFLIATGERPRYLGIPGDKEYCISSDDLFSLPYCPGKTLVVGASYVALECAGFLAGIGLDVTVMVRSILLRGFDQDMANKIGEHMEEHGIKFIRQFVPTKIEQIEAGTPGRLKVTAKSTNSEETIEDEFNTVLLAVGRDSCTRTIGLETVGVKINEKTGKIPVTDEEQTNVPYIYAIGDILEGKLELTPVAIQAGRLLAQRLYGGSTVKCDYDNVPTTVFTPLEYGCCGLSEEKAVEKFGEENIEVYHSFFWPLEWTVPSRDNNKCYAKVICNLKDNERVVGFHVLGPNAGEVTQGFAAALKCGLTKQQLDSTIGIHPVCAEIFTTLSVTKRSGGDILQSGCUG
Briefly: (§1) Inhibition of NADPH-reduced recombinant rat TrxR1 expressed in Escherichia coli harboring gor mutant assessed as suppression of insulin reduction using Trx as substrate pretreated for 30 mins followed by Trx addition for 30 mins and subsequent eosin-labelled bovine insulin addition measured every 5 mins for 1 hr by fluorescence assay.

Series [3] addresses T2, Thioredoxin reductase 1, cytoplasmic (Rattus norvegicus, UniProt O89049). The series is described as §1.
In series [4] the target is T1, Thioredoxin reductase 1, cytoplasmic (Rattus norvegicus). Briefly: Time-dependent inhibition of NADPH-reduced recombinant rat TrxR1 expressed in Escherichia coli harboring gor mutant assessed as suppression of DTNB reduction at 1 uM measured every 5 mins for 1 hr.
The target of series [5] is T2, Thioredoxin reductase 1, cytoplasmic. Briefly: Inhibition of NADPH-reduced recombinant rat TrxR1 expressed in Escherichia coli harboring gor mutant assessed as suppression of DTNB reduction incubated for 1 hr in presence of DTNB measured every 5 mins for 1 hr. In a few lines:
(§2)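 Rat recombinant TrxR-1 (5.6 nM), prereduced, with DTNB (2 mM) and compound 0–5000 nM. Compound was either preincubated 1 h with enzyme before substrate or added at the same time as DTNB. Read-out was initial rates of DTNB reduction relative to no-compound control, giving IC50 (± error).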

Series [6] concerns the target T1, Thioredoxin reductase 1, cytoplasmic (Rattus norvegicus). The series is described as follows: Inhibition of NADPH-reduced recombinant rat TrxR1 expressed in Escherichia coli harboring gor mutant assessed as suppression of DTNB reduction at 5 uM pretreated for 1 hr followed by DTNB addition measured every 5 mins for 1 hr. In a few lines:
as §2

Series [7] has the same target. The series is described as follows: Inhibition of oxidized recombinant rat TrxR1 expressed in Escherichia coli harboring gor mutant assessed as suppression of DTNB reduction at 2 uM pretreated for 30 mins followed by NADPH addition for 30 mins and subsequent DTNB addition measured every 5 mins for 1 hr.
Series [8] shares this target. The series is described as follows: Induction of recombinant rat TrxR1 NADPH oxidase activity expressed in Escherichia coli harboring gor mutant assessed as superoxide generation by measuring cytochrome C reduction at 62.5 uM measured in presence of SOD. In a few lines: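 TrxR-1 (100 nM) incubated with compound (62.5 μM), with and without SOD (6 units/well); reduction of cytochrome C (100 μM) followed over time; DMSO-only control.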

Series [9] has as its target T2, Thioredoxin reductase 1, cytoplasmic. The series is described as follows: Inhibition of NADPH-reduced recombinant rat TrxR1 expressed in Escherichia coli harboring gor mutant assessed as suppression of DTNB reduction pretreated for 1 hr followed by DTNB addition measured every 5 mins for 1 hr. In a few lines: as §2
In series [10] the target is T1, Thioredoxin reductase 1, cytoplasmic (Rattus norvegicus). Briefly: Irreversible inhibition of NADPH-reduced recombinant rat TrxR1 expressed in Escherichia coli harboring gor mutant assessed as suppression of DTNB reduction at 2 uM pretreated for 1 hr followed by NADPH addition for 30 mins and subsequent DTNB addition measured every 5 mins for 1 hr.
Series [11] has the same target. The series is described as follows: Inhibition of NADPH-reduced recombinant rat TrxR1 expressed in Escherichia coli harboring gor mutant assessed as suppression of DTNB reduction at 5 uM incubated for 1 hr in presence of DTNB measured every 5 mins for 1 hr. In a few lines:
as §2

SMILES strings stand for the structures. Calls of active or inactive are those of the source. No cut-off for these calls is given here.

As to `CCCCC(C)/C=C(C)/C=C(\C)C(=O)Nc1cc(/C=C/C=C/C=C/C(=O)NC2=C(O)CCC2=O)c(O)cc1O` (configuration not stated), in [1], the Drug metabolism entry was “Metabolite_Notdetected”.

One may read the IC50 as the concentration needed to halve the response being measured. In the case of `CCCC[C@@H](C)/C=C(C)/C=C(\C)C(=O)NC1=C[C@@](O)(/C=C/C=C/C=C/C(=O)NC2=C(O)CCC2=O)[C@@H]2O[C@@H]2C1=O` [MANUMYCIN A], the Drug metabolism result in series [1] is “Metabolite_Detected”. Besides, the inhibition result in [2] is “Dose-dependent effect”. Besides, the 50% inhibitory concentration (IC50) came to 0.572 µM in series [3], 1.59 µM in series [5] and 0.272 µM in [9]. Also, the TDI result in series [4] was “Active”. Moreover, the inhibition result in [6], in [10] and in series [11] was “Active” each time. The inhibition entry in series [7] is “inactive”. In addition, in [8], the outcome was inactive.
